Measured values: ChEMBL document CHEMBL4325856, “Synthesis of cinnamic amide derivatives and their anti-melanogenic effect in α-MSH-stimulated B16F10 melanoma cells” (Eur J Med Chem, 2019)
Blank lines part the entries; values can stand above or below the compound they belong to. Activity calls are given as the source filed them. The rule behind the calls is not given here.

Assays:
[1] = target: T1, Tyrosinase (Agaricus bisporus) (UniProt O42713); conditions: at 25 µM
T1 sequence (whole entry): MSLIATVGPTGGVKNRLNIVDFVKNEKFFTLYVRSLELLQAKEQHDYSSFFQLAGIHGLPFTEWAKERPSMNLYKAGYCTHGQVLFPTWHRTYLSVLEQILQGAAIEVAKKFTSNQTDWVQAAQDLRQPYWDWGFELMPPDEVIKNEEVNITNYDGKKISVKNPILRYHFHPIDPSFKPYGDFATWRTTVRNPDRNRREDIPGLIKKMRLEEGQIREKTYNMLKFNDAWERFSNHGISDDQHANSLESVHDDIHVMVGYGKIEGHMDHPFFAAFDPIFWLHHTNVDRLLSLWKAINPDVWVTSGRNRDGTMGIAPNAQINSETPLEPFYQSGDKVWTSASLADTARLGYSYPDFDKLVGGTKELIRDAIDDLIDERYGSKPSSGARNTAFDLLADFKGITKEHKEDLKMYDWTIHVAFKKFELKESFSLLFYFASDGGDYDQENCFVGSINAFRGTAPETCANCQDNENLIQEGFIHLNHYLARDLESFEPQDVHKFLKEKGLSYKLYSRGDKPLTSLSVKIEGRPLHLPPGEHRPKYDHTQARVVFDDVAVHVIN

[2] = target: T1, Tyrosinase (Agaricus bisporus); test: Potency index, ratio of compound effect to kojic acid effect for inhibition of mushroom tyrosinase at 25 uM using L-tyrosine as substrate
Tyrosinase = target: T2, Tyrosinase (Agaricus bisporus, UniProt O42713); test: Inhibition of mushroom tyrosinase using L-tyrosine as substrate incubated for 30 mins by spectrophotometric method
T2 sequence (O42713 whole entry): T1 sequence (whole entry)
In short: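 Mushroom tyrosinase with test sample (final 25 µM) in substrate mix of 14.7 mM potassium phosphate buffer and 293 µM L-tyrosine (1:1, v/v), incubated 30 min at 37 °C. Dopachrome absorbance read at 450 nm; % inhibition calculated against untreated control. Kojic acid 25 µM and arbutin 400 µM as positive controls. Triplicate; means ± SEM.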

B16-F10 [3] = test: Antimelanogenic activity in alpha-MSH-stimulated mouse B16F10 cells assessed as reduction in melanin content treated at 24 hrs post alpha-MSH stimulation and measured after 24 hrs; type: functional, cell-based
In short: (§1)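 Cells grown in 24-well plates for 24 h, then stimulated with 1 µM α-MSH and treated with 0, 5, 10 or 25 µM test agent (kojic acid 25 µM as reference) for 24 h. Washed with PBS, melanin dissolved in 200 µL 1N NaOH, absorbance read at 405 nm. Triplicate; means ± SEM, one-way ANOVA with Tukey's test.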

[4] = target: T3, Tyrosinase (Mus musculus) (UniProt P11344); test: Inhibition of tyrosinase in alpha-MSH-stimulated mouse B16F10 cells assessed as reduction in dopachrome production using L-DOPA as substrate measured after 24 hrs by spectrophotometric method
T3 sequence (whole entry): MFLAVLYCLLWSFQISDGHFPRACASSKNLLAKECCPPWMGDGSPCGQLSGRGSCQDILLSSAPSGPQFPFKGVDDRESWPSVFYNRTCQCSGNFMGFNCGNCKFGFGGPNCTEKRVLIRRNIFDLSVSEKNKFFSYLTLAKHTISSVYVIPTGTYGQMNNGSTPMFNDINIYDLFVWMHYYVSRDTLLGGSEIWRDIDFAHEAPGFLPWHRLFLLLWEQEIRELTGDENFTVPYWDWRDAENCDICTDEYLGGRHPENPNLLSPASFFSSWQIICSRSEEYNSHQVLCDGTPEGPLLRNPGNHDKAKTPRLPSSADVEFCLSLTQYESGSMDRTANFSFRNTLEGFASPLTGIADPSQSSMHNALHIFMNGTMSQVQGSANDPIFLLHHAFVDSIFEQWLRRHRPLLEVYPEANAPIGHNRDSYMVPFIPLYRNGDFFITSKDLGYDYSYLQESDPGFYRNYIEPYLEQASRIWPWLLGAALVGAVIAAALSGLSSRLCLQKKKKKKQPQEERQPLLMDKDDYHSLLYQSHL
In short: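 B16F10 cells activated with 1 µM α-MSH, then given 0, 5, 10 or 25 µM test agent or 25 µM kojic acid for 24 h. Cells washed with PBS and lysed in 50 mM PBS pH 6.8 with 0.1 mM PMSF and 1% Triton X-100. Lysate frozen at -80 °C for 30 min, spun 12,000 rpm 30 min at 4 °C. Supernatant (80 µL) mixed with 20 µL 10 mM L-dopa, 37 °C for 30 min, OD read at 500 nm. Triplicate.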

B16-F10 [5] = test: Antimelanogenic activity in alpha-MSH-stimulated mouse B16F10 cells assessed as reduction in melanin content at 25 uM treated at 24 hrs post alpha-MSH stimulation and measured after 24 hrs relative to control; type: functional; parameters: scale not given: the % may be the effect or the level left
In short: as §1

B16-F10 [6] = test: Cytotoxicity against mouse B16F10 cells assessed as reduction in cell viability at 5 to 25 uM after 24 hrs by WST8 assay; type: cell-based; conditions: b16-f10, 24 h
In short: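 Murine B16F10 cells in DMEM with 10% FBS and penicillin/streptomycin at 37 °C, 5% CO2, in 96-well plates. Pre-cultured cells exposed to 0, 5, 10 or 25 µM for 24 h. WST-8 reagent then added for 30 min to 2 h, absorbance read at 450 nm, viability given as % of control. Triplicate; means ± SEM.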

[7] = target: T1, Tyrosinase (Agaricus bisporus); test: Competitive inhibition of mushroom tyrosinase at 10 to 40 nM using varying levels of L-tyrosine as substrate by Lineweaver-Burk plot analysis
In short: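 Mushroom tyrosinase (200 units) with inhibitor at 10, 20 and 40 nM and L-tyrosine 0.03125 to 16 mM, in 50 mM potassium phosphate pH 6.5. Initial dopachrome formation rate taken as ΔOD475/min. Km and Vmax from Lineweaver–Burk plots (1/V vs 1/[S]); Ki from modified Michaelis–Menten equation. Triplicate.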

SMILES: COc1ccc(/C=C/C(=O)Nc2ccccc2)cc1O
inhibition [1]: 29.7%

SMILES: O=C1CC(c2ccc(O)c(O)c2)c2ccccc2N1 (configuration not stated)
inhibition [1]: inactive

SMILES: CCN(CC)C(=O)/C=C/c1ccc(OC)c(O)c1
inhibition [1]: 20.7%

SMILES: COc1cc(C2CC(=O)Nc3ccccc32)ccc1O (configuration not stated)
inhibition [1]: inactive

SMILES: CCN(CC)C(=O)/C=C/c1ccc(O)c(O)c1
inhibition [1]: inactive

SMILES: CCN(CC)C(=O)/C=C/c1ccc(O)cc1
inhibition [1]: inactive

SMILES: CCN(CC)C(=O)/C=C/c1ccc(O)cc1O
Ratio [2]: 3
IC50 (Tyrosinase): 11.2 nM
Activity (B16-F10 [3]): Dose-dependent effect
inhibition [1]: 96.2%
inhibition [4]: Dose-dependent effect
Activity (B16-F10 [5]): 78.07%
Activity (B16-F10 [6]): Non-Toxic
inhibition [7]: Active

SMILES: CCN(CC)C(=O)/C=C/c1ccc(O)c(OC)c1
inhibition [1]: 61.9%

SMILES: O=c1cc(CO)occ1O [KOJIC ACID]
Activity (B16-F10 [5]): 44.26%

SMILES: COc1ccc(C2CC(=O)Nc3ccccc32)cc1O (configuration not stated)
inhibition [1]: 25.9%

SMILES: O=C1CC(c2ccc(O)cc2)c2ccccc2N1 (configuration not stated)
inhibition [1]: inactive

More lines, main results first:

Ratio [2]: 3
IC50 (Tyrosinase): 25.6 nM
inhibition [4]: Dose-dependent effect
inhibition [7]: Active
SMILES: O=C(/C=C/c1ccc(O)cc1O)Nc1ccccc1
Activity (B16-F10 [3]): Dose-dependent effect
Activity (B16-F10 [5]): 63.97%
Activity (B16-F10 [6]): Non-Toxic

Ratio [2]: 3
inhibition [1]: 85.4%
inhibition [4]: Dose-dependent effect
SMILES: O=C(/C=C/c1ccc(O)cc1O)NCc1ccccc1
Activity (B16-F10 [3]): Dose-dependent effect
Activity (B16-F10 [5]): 65.84%
Activity (B16-F10 [6]): Non-Toxic

inhibition [1]: 10%
SMILES: O=C(/C=C/c1ccc(O)c(O)c1)NCc1ccccc1

inhibition [1]: 59%
SMILES: COc1cc(/C=C/C(=O)Nc2ccccc2)ccc1O

Ratio [2]: 3
inhibition [1]: 82.9%
inhibition [4]: Dose-dependent effect
SMILES: COc1cc(/C=C/C(=O)NCc2ccccc2)ccc1O
Activity (B16-F10 [3]): Dose-dependent effect
Activity (B16-F10 [5]): 80.43%
Activity (B16-F10 [6]): Non-Toxic

inhibition [1]: 31.5%
SMILES: COc1ccc(/C=C/C(=O)NCc2ccccc2)cc1O

inhibition [1]: inactive
SMILES: O=C(/C=C/c1ccc(O)cc1)NCc1ccccc1

inhibition [1]: inactive
SMILES: O=C(/C=C/c1ccc(O)c(O)c1)Nc1ccccc1
